Data as given in ChEMBL document CHEMBL4373711, “Development of 3,5-Dinitrophenyl-Containing 1,2,4-Triazoles and Their Trifluoromethyl Analogues as Highly Efficient Antitubercular Agents Inhibiting Decaprenylphosphoryl-β-d-ribofuranose 2'-Oxidase” (J Med Chem, 2019).
In brackets after ≈: the same amount, converted by molar mass. Activity calls are given as the source filed them. The rule behind the calls is not given here.

How the values were obtained:
Escherichia coli = assay: Antibacterial activity against Escherichia coli ATCC 25922 CCM 3954 at highest concentration measured after 24 to 48 hrs by alamar blue dye based broth microdilution assay; type: functional, organism-based
Mycobacterium kansasii [1] = assay: Antimycobacterial activity against Mycobacterium kansasii 6509/96 after 7 days; type: functional; conditions: 6509/96, 168 h
In short: (§1)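 Microdilution in Šula's semisynthetic medium; compounds in DMSO at 32–0.03 µM. Inoculum from 1.0 McFarland suspension diluted 10-4. […] Isoniazid and rifampicin as reference drugs.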

Mycobacterium kansasii [2] = assay: Antimycobacterial activity against Mycobacterium kansasii 6509/96 after 21 days; type: functional; conditions: 6509/96, 504 h; in short: as §1
Candida albicans = assay: Antifungal activity against Candida albicans ATCC 24433 CCM 8320 at highest concentration measured after 24 to 48 hrs by alamar blue dye based broth microdilution assay; type: functional, organism-based
Aspergillus flavus = assay: Antifungal activity against Aspergillus flavus CCM 8363 at highest concentration measured after 24 to 48 hrs by alamar blue dye based broth microdilution assay; type: functional, organism-based
[3] = system: Mycobacterium tuberculosis; assay: Antimycobacterial activity against XDR Mycobacterium tuberculosis Praha 131 after 21 days; type: functional; conditions: Praha 131, 504 h
In short: (§2)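 M. tuberculosis strains (H37Rv and clinical MDR/XDR isolates) tested by microdilution in Šula's semisynthetic medium. Compounds were dissolved in DMSO and tested at 32 to 0.03 µM in twofold steps. Inoculum was a 1.0 McFarland suspension diluted 10-3. Plates were incubated at 37 °C and read at 14 and 21 days.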

Mycobacterium kansasii [4] = assay: Antimycobacterial activity against Mycobacterium kansasii 6509/96 after 14 days; type: functional; conditions: 6509/96, 336 h; in short: as §1
HepG2 = assay: Cytotoxicity against human HepG2 cells assessed as reduction in cell viability after 48 hrs by CellTiter 96 aqueous one solution assay; type: cell-based; conditions: HepG2, 48 h
[5] = target: T1, Decaprenylphosphoryl-beta-D-ribose oxidase (Mycobacterium tuberculosis (strain ATCC 25618 / H37Rv)) (UniProt P9WJF1); assay: Inhibition of DprE1 in Mycobacterium tuberculosis H37Rv assessed as accumulation of trehalose monomycolates at 10 times MIC measured after 24 hrs in presence of [14C]-acetate by TLC-based autoradiography
T1 sequence (whole entry): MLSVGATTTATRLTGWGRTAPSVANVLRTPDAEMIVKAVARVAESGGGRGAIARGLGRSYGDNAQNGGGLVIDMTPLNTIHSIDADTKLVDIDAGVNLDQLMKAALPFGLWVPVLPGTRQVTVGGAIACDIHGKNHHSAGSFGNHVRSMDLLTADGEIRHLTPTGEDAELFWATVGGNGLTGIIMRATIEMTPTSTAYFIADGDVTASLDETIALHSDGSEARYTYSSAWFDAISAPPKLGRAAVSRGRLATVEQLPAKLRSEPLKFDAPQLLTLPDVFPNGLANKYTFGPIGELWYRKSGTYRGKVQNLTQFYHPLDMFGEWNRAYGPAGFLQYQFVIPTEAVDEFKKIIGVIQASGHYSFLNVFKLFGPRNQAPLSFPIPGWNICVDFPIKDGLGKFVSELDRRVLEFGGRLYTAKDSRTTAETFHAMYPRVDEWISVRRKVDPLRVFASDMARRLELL
In short: (§3)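 M. tuberculosis H37Rv cultures were exposed to compound at final 10× or 100× MIC, or to DMSO, together with [14C]-acetate at 1 µCi/ml final. After 24 h, lipids were extracted in CHCl3/CH3OH (2:1) for 2 h at 65 °C and given two Folch washes. Extracts were run on TLC in CHCl3/CH3OH/H2O (20:4:0.5), then autoradiographed for 7 days at -80 °C.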

Candida tropicalis = assay: Antifungal activity against Candida tropicalis ATCC 750 CCM 8264 at highest concentration measured after 24 to 48 hrs by alamar blue dye based broth microdilution assay; type: functional, organism-based
Klebsiella pneumoniae = assay: Antibacterial activity against Klebsiella pneumoniae at highest concentration measured after 24 to 48 hrs by alamar blue dye based broth microdilution assay; type: functional, organism-based
Mycobacterium kansasii [6] = assay: Antimycobacterial activity against Mycobacterium kansasii CNCTC My 235/80 after 7 days; type: functional; conditions: CNCTC My 235/80, 168 h; in short: as §1
[7] = Cytotoxicity against human A431 cells assessed as cell viability at 30 uM after 48 hrs by CellTiter 96 aqueous one solution assay relative to control; type: cell-based, A-431; conditions: read-out: Activity
In short: (§4)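 HepG2 (DMEM, 10% FBS, 1 mM pyruvate) or A431 (DMEM, 10% FBS) seeded 10,000 cells/well, 24 h at 37 °C, 5% CO2, then 30 µM compound for 48 h. MTS reagent 60 min, absorbance 490 nm, background subtracted; 0.1% DMSO vehicle = 100%, 10% SDS = 0% viability.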

[8] = system: Mycobacterium tuberculosis; assay: Antimycobacterial activity against Mycobacterium tuberculosis H37Rv CNCTC My 331/88 after 21 days; type: functional; conditions: H37Rv CNCTC My 331/88, 504 h; in short: as §2
Mycobacterium avium = assay: Antimycobacterial activity against Mycobacterium avium CNCTC My 330/88 after 14 days; type: functional; conditions: CNCTC My 330/88, 336 h
In short: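 M. avium was tested by microdilution in Šula's semisynthetic medium, with compounds dissolved in DMSO and serially diluted from 1000 down to 1. Inoculum was a 1.0 McFarland suspension diluted 10-5. Plates were incubated at 37 °C and read at 14 and 21 days. […] Isoniazid and rifampicin served as standards.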

Serratia marcescens = assay: Antibacterial activity against Serratia marcescens at highest concentration measured after 24 to 48 hrs by alamar blue dye based broth microdilution assay; type: functional, organism-based
[9] = Cytotoxicity against human HepG2 cells assessed as cell viability at 30 uM after 48 hrs by CellTiter 96 aqueous one solution assay relative to control; type: cell-based; conditions: read-out: Activity; in short: as §4
A-431 = assay: Cytotoxicity against human A431 cells assessed as reduction in cell viability after 48 hrs by CellTiter 96 aqueous one solution assay; type: cell-based; conditions: A-431, 48 h
[10] = target: T1, Decaprenylphosphoryl-beta-D-ribose oxidase (Mycobacterium tuberculosis (strain ATCC 25618 / H37Rv)); assay: Inhibition of DprE1 in Mycobacterium tuberculosis H37Rv assessed as accumulation of trehalose monomycolates at 100 times MIC measured after 24 hrs in presence of [14C]-acetate by TLC-based autoradiography; in short: as §3
[11] = target: T1, Decaprenylphosphoryl-beta-D-ribose oxidase (Mycobacterium tuberculosis (strain ATCC 25618 / H37Rv)); assay: Inhibition of DprE1 in Mycobacterium tuberculosis H37Rv assessed as accumulation of trehalose dimycolates at 100 times MIC measured after 24 hrs in presence of [14C]-acetate by TLC-based autoradiography; in short: as §3
[12] = Selectivity index, ratio of IC50 for human HepG2 cells to MIC>99 for antimycobacterial activity against Mycobacterium kansasii 6509/96 after 21 days; type: toxicity; conditions: read-out: Selectivity Index
[13] = Selectivity index, ratio of IC50 for human A431 cells to MIC>99 for antimycobacterial activity against Mycobacterium tuberculosis H37Rv CNCTC My 331/88 after 14 days; type: toxicity; conditions: read-out: Selectivity Index
[14] = Selectivity index, ratio of IC50 for human A431 cells to MIC>99 for antimycobacterial activity against Mycobacterium kansasii CNCTC My 235/80 after 14 days; type: toxicity; conditions: read-out: Selectivity Index
[15] = Selectivity index, ratio of IC50 for human A431 cells to MIC>99 for antimycobacterial activity against Mycobacterium kansasii 6509/96 after 21 days; type: toxicity; conditions: read-out: Selectivity Index
[16] = Selectivity index, ratio of IC50 for human A431 cells to MIC>99 for antimycobacterial activity against Mycobacterium avium CNCTC My 330/88 after 14 days; type: toxicity; conditions: read-out: Selectivity Index

## COc1ccc(CSc2nnc(-c3cc([N+](=O)[O-])cc(C(F)(F)F)c3)n2Cc2ccccc2)cc1
Escherichia coli
  Activity: inactive
Mycobacterium kansasii [1]
  MIC99: 0.5 µM (≈ 0.25 µg/mL)
Mycobacterium kansasii [2]
  MIC99: 1 µM (≈ 0.501 µg/mL)
Candida albicans
  Activity: inactive
Aspergillus flavus
  Activity: inactive
[3]
  MIC99: 1 µM (≈ 0.501 µg/mL)
Mycobacterium kansasii [4]
  MIC99: 1 µM (≈ 0.501 µg/mL)
HepG2
  IC50: > 30 µM
[5]
  inhibition: Active
Candida tropicalis
  Activity: inactive
Klebsiella pneumoniae
  Activity: inactive
Mycobacterium kansasii [6]
  MIC99: 0.5 µM (≈ 0.25 µg/mL)
[7]
  viability at 48 h, 30 µM: 74%
[8]
  MIC99: 0.5 µM (≈ 0.25 µg/mL)
Mycobacterium avium
  MIC99: 250 µM (≈ 125 µg/mL)
Serratia marcescens
  Activity: inactive
[9]
  viability at 48 h, 30 µM: 86%
A-431
  IC50: > 30 µM

## O=[N+]([O-])c1cc(-c2nnc(SCc3ccccc3)n2Cc2ccccc2)cc([N+](=O)[O-])c1
Escherichia coli
  Activity: inactive
[10]
  inhibition: Active
Mycobacterium kansasii [1]
  MIC99: 0.03 µM (≈ 0.0134 µg/mL)
Mycobacterium kansasii [2]
  MIC99: 0.03 µM (≈ 0.0134 µg/mL)
Candida albicans
  Activity: inactive
Aspergillus flavus
  Activity: inactive
[3]
  MIC99: 0.03 µM (≈ 0.0134 µg/mL)
Mycobacterium kansasii [4]
  MIC99: 0.03 µM (≈ 0.0134 µg/mL)
HepG2
  IC50: > 30 µM
[5]
  inhibition: inactive
Candida tropicalis
  Activity: inactive
Klebsiella pneumoniae
  Activity: inactive
[11]
  inhibition: Active
Mycobacterium kansasii [6]
  MIC99: 0.03 µM (≈ 0.0134 µg/mL)
[7]
  viability at 48 h, 30 µM: 111%
[8]
  MIC99: 0.03 µM (≈ 0.0134 µg/mL)
Mycobacterium avium
  MIC99: 125 µM (≈ 55.9 µg/mL)
Serratia marcescens
  Activity: inactive
[9]
  viability at 48 h, 30 µM: 106%
A-431
  IC50: > 30 µM

## COc1ccc(Cn2c(SCc3cc([N+](=O)[O-])cc([N+](=O)[O-])c3)nnc2-c2ccccc2)cc1
Escherichia coli
  Activity: inactive
[10]
  inhibition: inactive
Candida albicans
  Activity: inactive
Aspergillus flavus
  Activity: inactive
[3]
  MIC99: 4 µM (≈ 1.91 µg/mL)
HepG2
  IC50: > 30 µM
[5]
  inhibition: inactive
Candida tropicalis
  Activity: inactive
Klebsiella pneumoniae
  Activity: inactive
[11]
  inhibition: inactive
Mycobacterium kansasii [6]
  MIC99: 1 µM (≈ 0.478 µg/mL)
[7]
  viability at 48 h, 30 µM: 127%
[8]
  MIC99: 2 µM (≈ 0.955 µg/mL)
Mycobacterium avium
  MIC99: 250 µM (≈ 119 µg/mL)
Serratia marcescens
  Activity: inactive
[9]
  viability at 48 h, 30 µM: 133%
A-431
  IC50: > 30 µM

## CCCCCCn1c(SCc2cc([N+](=O)[O-])cc([N+](=O)[O-])c2)nnc1-c1ccccc1
Escherichia coli
  Activity: inactive
[10]
  inhibition: inactive
Mycobacterium kansasii [1]
  MIC99: 1 µM (≈ 0.442 µg/mL)
Mycobacterium kansasii [2]
  MIC99: 2 µM (≈ 0.883 µg/mL)
Candida albicans
  Activity: inactive
Aspergillus flavus
  Activity: inactive
[3]
  MIC99: 4 µM (≈ 1.77 µg/mL)
Mycobacterium kansasii [4]
  MIC99: 2 µM (≈ 0.883 µg/mL)
[5]
  inhibition: inactive
Candida tropicalis
  Activity: inactive
Klebsiella pneumoniae
  Activity: inactive
[11]
  inhibition: inactive
Mycobacterium kansasii [6]
  MIC99: 1 µM (≈ 0.442 µg/mL)
[8]
  MIC99: 2 µM (≈ 0.883 µg/mL)
Mycobacterium avium
  MIC99: 250 µM (≈ 110 µg/mL)
Serratia marcescens
  Activity: inactive

## COc1ccc(CSc2nnc(-c3cc([N+](=O)[O-])cc([N+](=O)[O-])c3)n2Cc2ccccc2)cc1
Escherichia coli
  Activity: inactive
[10]
  inhibition: Active
Mycobacterium kansasii [1]
  MIC99: 0.03 µM (≈ 0.0143 µg/mL)
Mycobacterium kansasii [2]
  MIC99: 0.03 µM (≈ 0.0143 µg/mL)
Candida albicans
  Activity: inactive
Aspergillus flavus
  Activity: inactive
[3]
  MIC99: 0.03 µM (≈ 0.0143 µg/mL)
Mycobacterium kansasii [4]
  MIC99: 0.03 µM (≈ 0.0143 µg/mL)
HepG2
  IC50: > 30 µM
[5]
  inhibition: inactive
Candida tropicalis
  Activity: inactive
Klebsiella pneumoniae
  Activity: inactive
[11]
  inhibition: Active
Mycobacterium kansasii [6]
  MIC99: 0.03 µM (≈ 0.0143 µg/mL)
[7]
  viability at 48 h, 30 µM: 92%
[8]
  MIC99: 0.03 µM (≈ 0.0143 µg/mL)
Mycobacterium avium
  MIC99: 62 µM (≈ 29.6 µg/mL)
Serratia marcescens
  Activity: inactive
[9]
  viability at 48 h, 30 µM: 104%
A-431
  IC50: > 30 µM

## O=[N+]([O-])c1cc(-c2nnc(SCc3ccccc3)n2Cc2ccccc2)cc(C(F)(F)F)c1
[12]
  selectivity ratio at 504 h: > 100
[13]
  selectivity ratio at 336 h: > 100
Escherichia coli
  Activity: inactive
Mycobacterium kansasii [1]
  MIC99: 0.03 µM (≈ 0.0141 µg/mL)
Mycobacterium kansasii [2]
  MIC99: 0.03 µM (≈ 0.0141 µg/mL)
Candida albicans
  Activity: inactive
Aspergillus flavus
  Activity: inactive
[3]
  MIC99: 0.06 µM (≈ 0.0282 µg/mL)
Mycobacterium kansasii [4]
  MIC99: 0.03 µM (≈ 0.0141 µg/mL)
HepG2
  IC50: 21.5 µM
[5]
  inhibition: Active
[14]
  selectivity ratio at 336 h: > 100
Candida tropicalis
  Activity: inactive
Klebsiella pneumoniae
  Activity: inactive
[15]
  selectivity ratio at 504 h: > 100
Mycobacterium kansasii [6]
  MIC99: 0.03 µM (≈ 0.0141 µg/mL)
[7]
  viability at 48 h, 30 µM: 37%
[8]
  MIC99: 0.03 µM (≈ 0.0141 µg/mL)
[16]
  selectivity ratio at 336 h: > 100
Mycobacterium avium
  MIC99: 250 µM (≈ 118 µg/mL)
Serratia marcescens
  Activity: inactive
[9]
  viability at 48 h, 30 µM: 18%
A-431
  IC50: 10.1 µM
